ChEMBL document CHEMBL1121527, “Heterocyclic analogues of the antihypertensive beta-adrenergic blocking agent (S)-2-[3-(ter-butylamino)-2-hydroxypropoxy]-3-cyanopyridine” (1980)
Values joined by “and” are separate entries in the source; they are usually repeats but may differ in a detail not shown here. Equal values may be shown once.

Experiments:
Rattus norvegicus [1] = test: Tested for maximum fall in mean arterial pressure in Spontaneously hypertensive rats after peroral administration by using 1% methyl cellulose as vehicle at 20 mg/kg; format: functional; conditions: route oral
Rattus norvegicus [2] = test: Tested for maximum fall in mean arterial pressure in Spontaneously hypertensive rats after peroral administration by using 1% methyl cellulose as vehicle at 5 mg/kg; format: functional; conditions: route oral
Rattus norvegicus [3] = test: Tested for maximum fall in mean arterial pressure in Spontaneously hypertensive rats after peroral administration by using 1% methyl cellulose as vehicle at 1.25 mg/kg; format: functional; conditions: route oral
Rattus norvegicus [4] = test: Comparative effect on Maximum fall in mean arterial pressure of spontaneously hypertensive rat at the dose 0.625 mg/kg per os; format: functional, Artery
Rattus norvegicus [5] = test: Comparative effect on Maximum fall in mean arterial pressure of spontaneously hypertensive rat at the dose 0.312 mg/kg per os; format: functional, Artery
Canis familiaris [6] = test: Beta adrenergic blockade activity was measured in anesthetized dogs by blockade of isoproterenol induced tachycardia after iv administration; format: functional; conditions: Canis lupus familiaris
Outline: (§1)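 Mongrel dogs of either sex (8–13 kg) anesthetized with vinbarbital 50 mg/kg iv. Vagi cut, trachea cannulated, with artificial respiration only if required. Blood pressure recorded via femoral artery catheter and heart rate from the pressure pulse. Drugs given through a femoral vein catheter. Isoproterenol challenge at 0.5 μg/kg iv; the resulting hypotension and tachycardia were computed.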

Rattus norvegicus [7] = test: Comparative effect on Maximum fall in mean arterial pressure of spontaneously hypertensive rat at the dose 1.25 mg/kg per os; format: functional, Artery
Canis familiaris [8] = test: Beta adrenergic blockade activity was measured in anesthetized dogs by blockade of isoproterenol induced hypotension after iv administration; format: functional; conditions: Canis lupus familiaris; outline: as §1
Canis familiaris [9] = test: Tested for increase in iliac blood flow was measured in anesthetized dogs after timolol administered intravenously at dose 800 µg/kg
Rattus norvegicus [10] = test: Tested for maximum fall in mean arterial pressure in Spontaneously hypertensive rats after peroral administration by using 1% methyl cellulose as vehicle at 0.078 mg/kg; format: functional; conditions: route oral
Rattus norvegicus [11] = test: Tested for maximum fall in mean arterial pressure in Spontaneously hypertensive rats after peroral administration by using 1% methyl cellulose as vehicle at 0.312 mg/kg; format: functional; conditions: route oral
Canis familiaris [12] = test: Tested for increase in iliac blood flow was measured in anesthetized dogs after timolol administered intravenous at dose 800 mg/kg; format: functional, Canis lupus familiaris, Artery
Outline: (§2)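 Adult mongrel dogs of either sex (8–13 kg) under vinbarbital 50 mg/kg iv, with vagi cut and trachea cannulated. Carotid arterial pressure recorded. A 3.0 mm flow transducer on the right iliac artery. Intraarterial injections via a left femoral catheter tipped at the iliac bifurcation. Isoproterenol 0.4 μg ia given before and after timolol (320, 800 or 2000 μg/kg iv) to check β-blockade.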

Canis familiaris [13] = test: Tested for increase in iliac blood flow was measured in anesthetized dogs before timolol administered intra arterially at dose […]; format: functional, Canis lupus familiaris, Artery; outline: as §2
Canis familiaris [14] = test: Tested for increase in iliac blood flow was measured in anesthetized dogs after timolol administered intravenous at dose 2000 mg/kg; format: functional, Canis lupus familiaris, Artery; outline: as §2
Rattus norvegicus [15] = test: Tested for maximum fall in mean arterial pressure in Spontaneously hypertensive rats after peroral administration by using 1% methyl cellulose as vehicle at 80 mg/kg; format: functional; conditions: route oral
Canis familiaris [16] = test: Tested for increase in iliac blood flow was measured in anesthetized dogs before timolol administered intra arterially at dose 400 mg/kg
Canis familiaris [17] = test: Tested for increase in iliac blood flow was measured in anesthetized dogs after timolol administered intravenous at dose 1600 mg/kg; format: functional, Canis lupus familiaris, Artery

## CCOC(=O)c1sc(SC)nc1OCC(O)CNC(C)(C)C (configuration not stated)
Rattus norvegicus [1]
  MAP: 15 mmHg

## CC(C)(C)NC[C@H](O)COc1nc(-c2ccccc2)sc1C(N)=O
Rattus norvegicus [1]
  MAP: 15 mmHg

## CCOC(=O)c1sc(-c2ccccc2)nc1OC[C@@H](O)CNC(C)(C)C
Rattus norvegicus [1]
  MAP: 10 mmHg

## CC(C)(C)NCC(O)COc1nsnc1C#N (configuration not stated)
Rattus norvegicus [2]
  MAP: 9 mmHg

## Cc1nc(OCC(O)CNC(C)(C)C)c(C(N)=O)s1 (racemic)
Rattus norvegicus [3]
  MAP: 22 mmHg
Rattus norvegicus [2]
  MAP: 30 mmHg
Rattus norvegicus [1]
  MAP: 23 mmHg

## CC(C)(C)NC[C@H](O)COc1nsnc1N1CCOCC1 [TIMOLOL]
Rattus norvegicus [4]
  MAP: 0 mmHg
Rattus norvegicus [5]
  MAP: 3 mmHg
Canis familiaris [6]
  ED50: 2.4 µg/kg
Rattus norvegicus [7]
  MAP: -1 mmHg
Canis familiaris [8]
  ED50: 1.3 µg/kg

## CC(C)(C)NCC(O)COc1ncccc1C#N (configuration not stated)
Canis familiaris [9]
  Activity: 38 mL/min
Canis familiaris [6]
  ED50: 1.5 µg/kg
Rattus norvegicus [3]
  MAP: 47 mmHg
Rattus norvegicus [10]
  MAP: 19 mmHg
Rattus norvegicus [11]
  MAP: 30 mmHg
Canis familiaris [12]
  Activity: 62 mL/min
Canis familiaris [13]
  Activity: 98 mL/min
Canis familiaris [14]
  Activity: 90 mL/min
Canis familiaris [8]
  ED50: 5.2 µg/kg

## Cc1nc(OC[C@@H](O)CNC(C)(C)C)c(C(N)=O)s1
Rattus norvegicus [1]
  MAP: 11 mmHg

## CC(C)(C)NC[C@H](O)COc1nc(-c2ccccc2)sc1C#N
Rattus norvegicus [2]
  MAP: 11 mmHg
Rattus norvegicus [15]
  MAP: 14 mmHg
Rattus norvegicus [1]
  MAP: 9 mmHg

## CC(C)(C)NCC(O)COc1nc2ccncc2cc1C#N (configuration not stated)
Rattus norvegicus [1]
  MAP: 22 mmHg

## Cc1sc(-c2ccncc2)nc1OC[C@@H](O)CNC(C)(C)C
Rattus norvegicus [2]
  MAP: 8 mmHg
Rattus norvegicus [1]
  MAP: 41 mmHg

## Cc1nc(OC[C@@H](O)CNC(C)(C)C)c(C#N)s1
Rattus norvegicus [1]
  MAP: 21 mmHg

## CC(C)(C)NCC(O)COc1ncsc1C#N (configuration not stated)
Canis familiaris [6]
  ED50: 10 µg/kg
Rattus norvegicus [3]
  MAP: 29 mmHg
Rattus norvegicus [10]
  MAP: 11 mmHg
Rattus norvegicus [11]
  MAP: 26 mmHg
Rattus norvegicus [2]
  MAP: 42 mmHg
Canis familiaris [13]
  Activity: 125 mL/min
Rattus norvegicus [1]
  MAP: 37 mmHg
Canis familiaris [8]
  ED50: 30 µg/kg

## CC(C)(C)NCC(O)COc1ccsn1 (configuration not stated)
Rattus norvegicus [3]
  MAP: 8 mmHg
Rattus norvegicus [2]
  MAP: 26 mmHg
Rattus norvegicus [1]
  MAP: 22 mmHg

## CCOC(=O)c1scnc1OCC(O)CNC(C)(C)C (configuration not stated)
Rattus norvegicus [1]
  MAP: 9 mmHg

## CC(C)(C)NCC(O)COc1nc2ncccc2cc1C#N (configuration not stated)
Rattus norvegicus [2]
  MAP: 22 mmHg
Canis familiaris [13]
  Activity: 0 mL/min
Rattus norvegicus [1]
  MAP: 28 mmHg

## Cc1sc(-c2ccccc2)nc1OC[C@@H](O)CNC(C)(C)C
Rattus norvegicus [15]
  MAP: 12 mmHg
Rattus norvegicus [1]
  MAP: 17 mmHg

## CC(C)NCC(O)COc1cccc2ccccc12 (configuration not stated) [PROPRANOLOL]
Canis familiaris [6]
  ED50: 51 µg/kg
Rattus norvegicus [3]
  MAP: 12 mmHg
Rattus norvegicus [2]
  MAP: 7 mmHg
Rattus norvegicus [1]
  MAP: 14 mmHg
Canis familiaris [8]
  ED50: 19 µg/kg

## NNc1nncc2ccccc12 [HYDRALAZINE]
Canis familiaris [16]
  Activity: 78 mL/min
Canis familiaris [13]
  Activity: 66 mL/min

## CC(C)(C)NCC(O)COc1nscc1Br (configuration not stated)
Canis familiaris [6]
  ED50: 3 µg/kg
Rattus norvegicus [2]
  MAP: 41 mmHg
Canis familiaris [17]
  Activity: 33 mL/min
Canis familiaris [13]
  Activity: 31 mL/min
Rattus norvegicus [1]
  MAP: 30 mmHg
Canis familiaris [8]
  ED50: 3 µg/kg

## CC(C)(C)NCC(O)COc1nccnc1C#N (configuration not stated)
Rattus norvegicus [1]
  MAP: 8 mmHg

## CC(C)(C)NCC(O)COc1nscc1C#N (configuration not stated)
Canis familiaris [6]
  ED50: 28 µg/kg
Rattus norvegicus [2]; 5 mg/kg
  MAP: 27 mmHg and 9 mmHg
Canis familiaris [13]
  Activity: 22 mL/min
Canis familiaris [14]
  Activity: 20 mL/min
Rattus norvegicus [1]
  MAP: 52 mmHg
Canis familiaris [8]
  ED50: 27 µg/kg

## CSc1nc(OCC(O)CNC(C)(C)C)c(C(N)=O)s1 (configuration not stated)
Rattus norvegicus [1]
  MAP: 11 mmHg
